Laboratory results as given in publication PMC10694493 (Cell Reports Methods, 2023).

Experiment: B2LiVe 1D-1H amide-selective NMR, solution-to-membrane partitioning
Format: binding
Settings: POPC:POPG 9:1 LUV; 3 μM protein; pH 4.2
Summary of the method: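 Test protein held constant while POPC:POPG 9:1 LUV (reverse-phase evaporation, 40 mM stock, extruded through 1.2 μm filters) are titrated from 0 to 2 mM. Buffer: 20 mM HEPES-Na, 20 mM NaCl, 5% D2O, 25°C. 1D amide-selective HET-SOFAST 1H spectra at 800 MHz, PC9 120° pulse centred at 9.5 ppm. Fraction in solution is taken from the amide integral after subtracting the highest-lipid vesicle spectrum.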

B1: apo-Mb: apo-myoglobin, 16.9 kDa amphitropic protein, Sigma-Aldrich (protein, UniProt P68082 2-154, looked up)
Myoglobin: GLSDGEWQQVLNVWGKVEADIAGHGQEVLIRLFTGHPETLEKFDKFKHLKTEAEMKASEDLKKHGTVVLTALGGILKKKGHHEAELKPLAQSHATKHKIPIKYLEFISDAIIHVLHSKHPGDFGADAQGAMTKALELFRNDIAAKYKELGFQG
modifications: heme-free
Which “NMR signal remaining at the highest lipid concentration” value does the source give for B1 here?
The value was “completely disappears”.
